# What was measured:
# [1] = molecular target: T1, Cannabinoid receptor 2 (Rattus norvegicus) (UniProt Q9QZN9); test: Agonist activity at rat recombinant CB2 receptor expressed in CHO-K1 cells assessed as inhibition of forskolin-stimulated intracellular cAMP level relative to CP-55940; assay type: functional, cell-based
# T1 sequence (whole entry): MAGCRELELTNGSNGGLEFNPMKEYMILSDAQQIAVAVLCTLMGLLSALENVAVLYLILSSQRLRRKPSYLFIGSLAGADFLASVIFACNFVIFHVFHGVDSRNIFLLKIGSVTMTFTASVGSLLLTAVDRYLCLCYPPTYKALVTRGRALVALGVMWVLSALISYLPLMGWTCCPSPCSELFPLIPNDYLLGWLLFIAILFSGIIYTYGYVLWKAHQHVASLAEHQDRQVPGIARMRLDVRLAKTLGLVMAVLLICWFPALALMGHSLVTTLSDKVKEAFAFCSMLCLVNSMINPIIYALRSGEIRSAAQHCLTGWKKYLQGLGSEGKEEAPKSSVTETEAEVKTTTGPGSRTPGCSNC
# Outline: (§1)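 CHO-K1 cells stably expressing human or rat CB1 or CB2 were used. Compounds were diluted from DMSO into HBSS/HEPES/BSA buffer containing 60 µM forskolin, then combined with 5000 cells/well plus Alexa647 anti-cAMP antibody, 1 h at room temperature. A biotinylated-cAMP detection mix was added for another 1 h. Emission at 665 nm gave concentration-response curves and EC50; Emax is expressed as a percentage of the reference agonist maximum.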
# Cannabinoid receptor 1 [2] = molecular target: T2, Cannabinoid receptor 1 (Homo sapiens, UniProt P21554); test: Agonist activity at human recombinant CB1 receptor expressed in Sf9 cells by GTP-europium binding assay relative to CP-55940
# Outline: (§2)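 Membranes were from Sf9 insect cells cotransfected with CB1 or CB2 plus Gαi3 (Bmax 1.7 pmol/mL). Compound (0.01 nM–10 µM, 1% DMSO final) was added to buffer with Hepes, BSA, 10 mM MgCl2, 150 mM NaCl, 5 µM GDP, 10 nM GTP-europium, saponin and membranes (CB1 4.5 µg/well, CB2 14 µg/well). Incubation was 45 min at room temperature, then filtration and washing, with fluorescence read at 615 nm. 100% efficacy was set by 3 µM reference agonist.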
# Cannabinoid receptor 1 [3] = molecular target: T2, Cannabinoid receptor 1; test: Agonist activity at human recombinant CB1 receptor expressed in CHO-K1 cells assessed as inhibition of forskolin-stimulated intracellular cAMP level relative to CP-55940; assay type: functional, cell-based; outline: as §1
# Cannabinoid receptor 1 [4] = molecular target: T2, Cannabinoid receptor 1; test: Agonist activity at human recombinant CB1 receptor expressed in CHO-K1 cells assessed as inhibition of forskolin-stimulated intracellular cAMP level; assay type: functional, cell-based
# Outline: (§3)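 CHO-K1 cells stably expressing human or rat CB1 or CB2 were used. Compounds were diluted from DMSO into HBSS/HEPES/BSA buffer containing 60 µM forskolin, then combined with 5000 cells/well plus Alexa647 anti-cAMP antibody, 1 h at room temperature. A biotinylated-cAMP detection mix was added for another 1 h.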
# Cannabinoid receptor 2 [5] = molecular target: T3, Cannabinoid receptor 2 (Homo sapiens, UniProt P34972); test: Agonist activity at human recombinant CB2 receptor expressed in Sf9 cells by GTP-europium binding assay relative to CP-55940; outline: as §2
# [6] = molecular target: Cannabinoid receptor 1 (Rattus norvegicus) (UniProt P20272); test: Agonist activity at rat recombinant CB1 receptor expressed in CHO-K1 cells assessed as inhibition of forskolin-stimulated intracellular cAMP level relative to CP-55940; assay type: functional, cell-based; outline: as §1
# Cannabinoid receptor 2 [7] = molecular target: T3, Cannabinoid receptor 2; test: Agonist activity at human recombinant CB2 receptor expressed in CHO-K1 cells assessed as inhibition of forskolin-stimulated intracellular cAMP level; assay type: functional, cell-based; outline: as §3
# Cannabinoid receptor 2 [8] = molecular target: T4, Cannabinoid receptor 2 (Rattus norvegicus, UniProt Q9QZN9); test: Agonist activity at rat recombinant CB2 receptor expressed in CHO-K1 cells assessed as inhibition of forskolin-stimulated intracellular cAMP level; assay type: functional, cell-based; outline: as §1
# T4 sequence (Q9QZN9 whole entry): T1 sequence (whole entry)
# Cannabinoid receptor 2 [9] = molecular target: T3, Cannabinoid receptor 2; test: Agonist activity at human recombinant CB2 receptor expressed in Sf9 cells by GTP-europium binding assay
# Outline: (§4)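 Membranes were from Sf9 insect cells cotransfected with CB1 or CB2 plus Gαi3 (Bmax 1.7 pmol/mL). Compound (0.01 nM–10 µM, 1% DMSO final) was added to buffer with Hepes, BSA, 10 mM MgCl2, 150 mM NaCl, 5 µM GDP, 10 nM GTP-europium, saponin and membranes (CB1 4.5 µg/well, CB2 14 µg/well). 100% efficacy was set by 3 µM reference agonist.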
# Cannabinoid receptor 2 [10] = molecular target: T3, Cannabinoid receptor 2; test: Agonist activity at human recombinant CB2 receptor expressed in CHO-K1 cells assessed as inhibition of forskolin-stimulated intracellular cAMP level relative to CP-55940; assay type: functional, cell-based; outline: as §1
# Cannabinoid receptor 1 [11] = molecular target: T2, Cannabinoid receptor 1; test: Agonist activity at human CB1 receptor expressed in Sf9 cells by GTP-europium binding assay; outline: as §4
# Cannabinoid receptor 1 [12] = molecular target: Cannabinoid receptor 1 (Rattus norvegicus, UniProt P20272); test: Agonist activity at rat recombinant CB1 receptor expressed in CHO-K1 cells assessed as inhibition of forskolin-stimulated intracellular cAMP level; assay type: functional, cell-based; outline: as §3
# [13] = Metabolic stability in rat liver microsomes; assay type: ADME, Microsome; details: read-out: Stability
# [14] = Metabolic stability in human liver microsomes; assay type: ADME, Microsome; details: read-out: Stability
# [15] = Solubility in simulated intestinal fluid; assay type: physicochemical; details: read-out: Stability
# [16] = AUC in rat at 10 mg/kg, po; assay type: ADME, organism-based, Plasma; set-up: dose 10 mg/kg, route oral; details: plasma
# [17] = Cmax in rat at 10 mg/kg, po; assay type: ADME, organism-based; set-up: dose 10 mg/kg, route oral; details: in vivo
# [18] = Oral bioavailability in rat at 10 mg/kg; assay type: ADME, organism-based; details: in vivo
# [19] = Half life in rat at 10 mg/kg, po; assay type: ADME, organism-based; set-up: dose 10 mg/kg, route oral; details: in vivo
# T3 sequence (P34972 whole entry): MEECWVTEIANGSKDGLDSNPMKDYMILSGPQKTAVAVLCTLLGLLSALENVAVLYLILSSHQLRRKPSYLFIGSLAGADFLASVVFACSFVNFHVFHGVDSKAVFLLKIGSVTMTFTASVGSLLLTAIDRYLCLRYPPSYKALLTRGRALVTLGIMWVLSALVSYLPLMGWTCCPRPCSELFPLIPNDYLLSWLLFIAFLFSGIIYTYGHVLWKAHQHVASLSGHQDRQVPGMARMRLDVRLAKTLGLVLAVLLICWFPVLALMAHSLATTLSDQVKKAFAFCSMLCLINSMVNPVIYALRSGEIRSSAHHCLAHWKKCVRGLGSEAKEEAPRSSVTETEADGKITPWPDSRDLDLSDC
# Sequence of Cannabinoid receptor 1 (Rattus norvegicus, UniProt P20272) (P20272 whole entry): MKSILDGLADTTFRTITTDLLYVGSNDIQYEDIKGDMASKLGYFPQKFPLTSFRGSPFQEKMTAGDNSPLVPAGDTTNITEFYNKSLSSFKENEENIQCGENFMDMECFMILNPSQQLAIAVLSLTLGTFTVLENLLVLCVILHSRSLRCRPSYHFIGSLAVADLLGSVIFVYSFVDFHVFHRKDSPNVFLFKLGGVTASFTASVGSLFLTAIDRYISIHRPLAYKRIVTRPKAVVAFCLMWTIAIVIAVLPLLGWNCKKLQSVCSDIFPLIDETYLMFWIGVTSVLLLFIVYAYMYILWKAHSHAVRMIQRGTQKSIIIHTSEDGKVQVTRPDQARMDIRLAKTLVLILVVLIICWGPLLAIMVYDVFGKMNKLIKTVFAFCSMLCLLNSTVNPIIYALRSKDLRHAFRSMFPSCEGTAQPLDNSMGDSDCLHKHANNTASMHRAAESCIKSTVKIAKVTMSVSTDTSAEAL
# Sequence of Cannabinoid receptor 1 (Rattus norvegicus) (P20272 whole entry): as above
# T2 sequence (P21554 whole entry): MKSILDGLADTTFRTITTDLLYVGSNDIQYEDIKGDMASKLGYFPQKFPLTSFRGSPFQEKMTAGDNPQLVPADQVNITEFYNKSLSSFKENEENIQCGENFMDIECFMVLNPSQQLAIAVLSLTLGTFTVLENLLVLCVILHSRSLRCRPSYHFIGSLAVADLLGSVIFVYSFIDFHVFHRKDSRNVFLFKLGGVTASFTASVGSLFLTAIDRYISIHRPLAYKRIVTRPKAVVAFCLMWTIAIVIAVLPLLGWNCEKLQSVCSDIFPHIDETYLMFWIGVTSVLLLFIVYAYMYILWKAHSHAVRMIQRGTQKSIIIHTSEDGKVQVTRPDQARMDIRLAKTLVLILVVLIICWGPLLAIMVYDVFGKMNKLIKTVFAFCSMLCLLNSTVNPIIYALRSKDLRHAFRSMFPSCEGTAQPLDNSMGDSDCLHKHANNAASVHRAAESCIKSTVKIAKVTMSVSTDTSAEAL
structure (smiles),measurement,setting,value
Fc1ccc(-c2noc(CCCNc3nc4ccc(Cl)cc4s3)n2)c(Cl)c1,Emax,[1],66%
same,Emax,Cannabinoid receptor 1 [2],16%
same,Emax,Cannabinoid receptor 1 [3],25%
same,EC50,Cannabinoid receptor 1 [4],> 1000 nM
same,Emax,Cannabinoid receptor 2 [5],100%
same,Emax,[6],45%
same,EC50,Cannabinoid receptor 2 [7],110 nM
same,EC50,Cannabinoid receptor 2 [8],290 nM
same,EC50,Cannabinoid receptor 2 [9],170 nM
same,Emax,Cannabinoid receptor 2 [10],87%
same,EC50,Cannabinoid receptor 1 [11],3300 nM
same,EC50,Cannabinoid receptor 1 [12],> 1000 nM
O=C(CCc1nc(-c2ccc(F)cc2Cl)no1)Nc1cnc2ccc(Cl)cc2c1,Emax,[1],97%
same,Emax,Cannabinoid receptor 1 [2],82%
same,Emax,Cannabinoid receptor 1 [3],57%
same,EC50,Cannabinoid receptor 1 [4],710 nM
same,Emax,Cannabinoid receptor 2 [5],110%
same,Emax,[6],99%
same,EC50,Cannabinoid receptor 2 [7],0.5 nM
same,EC50,Cannabinoid receptor 2 [8],11 nM
same,EC50,Cannabinoid receptor 2 [9],1400 nM
same,microsomal CLint,[13],< 100 µL/min/mg
same,Emax,Cannabinoid receptor 2 [10],99%
same,microsomal CLint,[14],< 100 µL/min/mg
same,EC50,Cannabinoid receptor 1 [11],0.9 nM
same,EC50,Cannabinoid receptor 1 [12],130 nM
CCn1c2ccccc2c2cc(NC(=O)CCc3nc(-c4ccc(F)cc4C#N)no3)ccc21,Emax,[1],130%
same,Emax,Cannabinoid receptor 1 [2],39%
same,Emax,Cannabinoid receptor 1 [3],12%
same,EC50,Cannabinoid receptor 1 [4],> 1000 nM
same,Emax,Cannabinoid receptor 2 [5],120%
same,Emax,[6],84%
same,EC50,Cannabinoid receptor 2 [7],0.33 nM
same,EC50,Cannabinoid receptor 2 [8],0.13 nM
same,EC50,Cannabinoid receptor 2 [9],0.85 nM
same,Emax,Cannabinoid receptor 2 [10],110%
same,EC50,Cannabinoid receptor 1 [11],709 nM
same,EC50,Cannabinoid receptor 1 [12],240 nM
O=C(CCc1nc(-c2ccc(F)cc2Cl)no1)Nc1cnc2ncc(Cl)cc2c1,Emax,[1],100%
same,Emax,Cannabinoid receptor 1 [2],43%
same,Emax,Cannabinoid receptor 1 [3],30%
same,EC50,Cannabinoid receptor 1 [4],> 1000 nM
same,Emax,Cannabinoid receptor 2 [5],110%
same,Emax,[6],100%
same,EC50,Cannabinoid receptor 2 [7],0.6 nM
same,EC50,Cannabinoid receptor 2 [8],0.4 nM
same,EC50,Cannabinoid receptor 2 [9],3.3 nM
same,microsomal CLint,[13],< 100 µL/min/mg
same,Emax,Cannabinoid receptor 2 [10],97%
same,microsomal CLint,[14],< 100 µL/min/mg
same,EC50,Cannabinoid receptor 1 [11],2300 nM
same,EC50,Cannabinoid receptor 1 [12],220 nM
O=C(CCc1nc(-c2ccc(F)cc2Cl)no1)Nc1nnc(N2CCCCC2)s1,Emax,[1],98%
same,Emax,Cannabinoid receptor 1 [2],47%
same,Emax,Cannabinoid receptor 1 [3],38%
same,EC50,Cannabinoid receptor 1 [4],> 1000 nM
same,Emax,Cannabinoid receptor 2 [5],98%
same,Emax,[6],87%
same,EC50,Cannabinoid receptor 2 [7],0.8 nM
same,EC50,Cannabinoid receptor 2 [8],1.1 nM
same,EC50,Cannabinoid receptor 2 [9],1.2 nM
same,microsomal CLint,[13],< 100 µL/min/mg
same,Emax,Cannabinoid receptor 2 [10],98%
same,microsomal CLint,[14],< 100 µL/min/mg
same,EC50,Cannabinoid receptor 1 [11],211 nM
same,EC50,Cannabinoid receptor 1 [12],220 nM
CCn1c2ccccc2c2cc(NC(=O)CCc3nc(-c4ccc(F)cc4)no3)ccc21,Emax,[1],90%
same,Emax,Cannabinoid receptor 1 [2],55%
same,Emax,Cannabinoid receptor 1 [3],24%
same,EC50,Cannabinoid receptor 1 [4],330 nM
same,Emax,Cannabinoid receptor 2 [5],95%
same,Emax,[6],65%
same,EC50,Cannabinoid receptor 2 [7],4.8 nM
same,EC50,Cannabinoid receptor 2 [8],3.2 nM
same,EC50,Cannabinoid receptor 2 [9],9.8 nM
same,Emax,Cannabinoid receptor 2 [10],95%
same,EC50,Cannabinoid receptor 1 [11],1200 nM
same,EC50,Cannabinoid receptor 1 [12],650 nM
CCn1c2ccccc2c2cc(NC(=O)CCc3nc(-c4ccc(F)cc4Cl)no3)ccc21,Emax,[1],98%
same,Emax,Cannabinoid receptor 1 [2],65%
same,Emax,Cannabinoid receptor 1 [3],20%
same,EC50,Cannabinoid receptor 1 [4],> 1000 nM
same,Emax,Cannabinoid receptor 2 [5],98%
same,Emax,[6],79%
same,EC50,Cannabinoid receptor 2 [7],0.6 nM
same,EC50,Cannabinoid receptor 2 [8],0.4 nM
same,EC50,Cannabinoid receptor 2 [9],1.8 nM
same,Emax,Cannabinoid receptor 2 [10],100%
same,EC50,Cannabinoid receptor 1 [11],1200 nM
same,EC50,Cannabinoid receptor 1 [12],330 nM
O=C(CCc1nc(-c2ccc(F)cc2Cl)no1)Nc1nc2ccc(OC(F)(F)F)cc2s1,Emax,[1],98%
same,Emax,Cannabinoid receptor 1 [2],36%
same,Emax,Cannabinoid receptor 1 [3],36%
same,EC50,Cannabinoid receptor 1 [4],> 1000 nM
same,Emax,Cannabinoid receptor 2 [5],120%
same,Emax,[6],21%
same,EC50,Cannabinoid receptor 2 [7],6.5 nM
same,EC50,Cannabinoid receptor 2 [8],6.9 nM
same,EC50,Cannabinoid receptor 2 [9],3 nM
same,microsomal CLint,[13],< 100 µL/min/mg
same,Emax,Cannabinoid receptor 2 [10],99%
same,microsomal CLint,[14],< 100 µL/min/mg
same,EC50,Cannabinoid receptor 1 [11],1900 nM
same,EC50,Cannabinoid receptor 1 [12],> 1000 nM
Fc1ccc(-c2noc(CCCNc3cnc4ccc(OC(F)(F)F)cc4c3)n2)c(Cl)c1,Emax,[1],130%
same,Emax,Cannabinoid receptor 1 [2],81%
same,Emax,Cannabinoid receptor 1 [3],78%
same,solubility,[15],49 µg/mL
same,EC50,Cannabinoid receptor 1 [4],850 nM
same,Emax,Cannabinoid receptor 2 [5],110%
same,Emax,[6],120%
same,EC50,Cannabinoid receptor 2 [7],2.3 nM
same,EC50,Cannabinoid receptor 2 [8],1.3 nM
same,EC50,Cannabinoid receptor 2 [9],0.015 nM
same,Emax,Cannabinoid receptor 2 [10],110%
same,EC50,Cannabinoid receptor 1 [11],1100 nM
same,EC50,Cannabinoid receptor 1 [12],130 nM
CC(C)(C)c1ncc(OCCCc2nc(-c3ccc(F)cc3Cl)no2)cn1,Emax,[1],100%
same,Emax,Cannabinoid receptor 1 [2],99%
same,Emax,Cannabinoid receptor 1 [3],63%
same,EC50,Cannabinoid receptor 1 [4],1500 nM
same,Emax,Cannabinoid receptor 2 [5],110%
same,Emax,[6],86%
same,EC50,Cannabinoid receptor 2 [7],24 nM
same,EC50,Cannabinoid receptor 2 [8],16 nM
same,EC50,Cannabinoid receptor 2 [9],4.9 nM
same,Emax,Cannabinoid receptor 2 [10],91%
same,EC50,Cannabinoid receptor 1 [11],610 nM
same,EC50,Cannabinoid receptor 1 [12],540 nM
O=C(CCc1nc(-c2ccc(F)cc2Cl)no1)Nc1ccc(C(F)(F)F)cc1Cl,Emax,Cannabinoid receptor 2 [5],41%
same,AUC,[16],460 ng·h/mL
same,EC50,Cannabinoid receptor 2 [9],370 nM
same,Cmax,[17],100 ng/mL
same,bioavailability,[18],13%
same,half-life,[19],1.6 h
same,EC50,Cannabinoid receptor 1 [11],> 10000 nM
Fc1ccc(-c2noc(CCCOc3cnc4ccc(Cl)cc4c3)n2)c(Cl)c1,Emax,[1],99%
same,Emax,Cannabinoid receptor 1 [2],92%
same,Emax,Cannabinoid receptor 1 [3],48%
same,EC50,Cannabinoid receptor 1 [4],990 nM
same,Emax,Cannabinoid receptor 2 [5],110%
same,Emax,[6],98%
same,EC50,Cannabinoid receptor 2 [7],3.6 nM
same,EC50,Cannabinoid receptor 2 [8],5.1 nM
same,EC50,Cannabinoid receptor 2 [9],7.2 nM
same,Emax,Cannabinoid receptor 2 [10],99%
same,EC50,Cannabinoid receptor 1 [11],1100 nM
same,EC50,Cannabinoid receptor 1 [12],83 nM

# — ChEMBL document CHEMBL1156631 (J Med Chem, 2008)
